The text below walks through data of ChEMBL document CHEMBL1156154, “Heterocyclic fused pyridone carboxylic acid M(1) positive allosteric modulators” (Bioorg Med Chem Lett, 2010).

Active and inactive are the calls of the source. The rule behind the calls is not given here.

The target in data set [1] is Muscarinic acetylcholine receptor M3 (Homo sapiens) (UniProt P20309). The data set is described as follows: Positive allosteric modulator activity at human muscarinic M3 receptor expressed in CHO cells assessed as effect on acetylcholine-induced intracellular calcium mobilization by FLIPR assay. It is filed as functional, cell-based. (In general: Calcium flux is commonly read through the fluorescence of an indicator in the cells.)

Data set [2] deals with T1, Muscarinic acetylcholine receptor M2 (Homo sapiens) (UniProt P08172).
T1 sequence (whole entry): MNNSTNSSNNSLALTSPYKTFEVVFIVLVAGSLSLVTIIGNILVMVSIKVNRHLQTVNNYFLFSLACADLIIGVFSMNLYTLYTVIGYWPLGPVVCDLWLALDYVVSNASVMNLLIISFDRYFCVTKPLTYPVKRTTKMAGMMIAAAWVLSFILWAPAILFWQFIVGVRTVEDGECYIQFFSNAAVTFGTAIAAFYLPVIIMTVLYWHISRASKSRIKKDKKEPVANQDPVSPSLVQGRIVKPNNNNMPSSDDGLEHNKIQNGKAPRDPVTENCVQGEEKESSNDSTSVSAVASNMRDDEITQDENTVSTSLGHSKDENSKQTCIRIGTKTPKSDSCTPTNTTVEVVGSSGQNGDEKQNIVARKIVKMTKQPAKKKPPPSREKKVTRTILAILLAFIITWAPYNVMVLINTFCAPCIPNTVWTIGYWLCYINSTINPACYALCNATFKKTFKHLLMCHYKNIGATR
The data set is described as follows: Positive allosteric modulator activity at human muscarinic acetylcholine M2 receptor expressed in CHO cells assessed as effect on acetylcholine-induced intracellular calcium mobilization by FLIPR assay. It is filed as functional, cell-based.

The target of data set [3] is T2, Muscarinic acetylcholine receptor M4 (Homo sapiens) (UniProt P08173).
T2 sequence (whole entry): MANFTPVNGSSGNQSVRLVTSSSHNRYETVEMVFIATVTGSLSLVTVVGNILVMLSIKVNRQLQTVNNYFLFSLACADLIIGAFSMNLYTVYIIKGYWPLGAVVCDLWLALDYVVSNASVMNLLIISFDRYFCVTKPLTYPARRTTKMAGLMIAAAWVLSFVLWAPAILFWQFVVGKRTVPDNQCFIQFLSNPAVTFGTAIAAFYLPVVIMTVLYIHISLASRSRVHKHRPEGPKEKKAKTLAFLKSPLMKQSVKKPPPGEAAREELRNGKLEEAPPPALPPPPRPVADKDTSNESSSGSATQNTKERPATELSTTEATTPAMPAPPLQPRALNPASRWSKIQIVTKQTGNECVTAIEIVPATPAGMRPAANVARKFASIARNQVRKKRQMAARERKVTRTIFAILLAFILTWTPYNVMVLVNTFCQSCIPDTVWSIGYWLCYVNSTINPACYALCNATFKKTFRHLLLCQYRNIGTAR
The experiment in a line: Positive allosteric modulator activity at human muscarinic M4 receptor expressed in CHO cells assessed as effect on acetylcholine-induced intracellular calcium mobilization by FLIPR assay. It is filed as functional, cell-based.

Data set [4] deals with T3, Muscarinic acetylcholine receptor M1 (Homo sapiens) (UniProt P11229).
T3 sequence (whole entry): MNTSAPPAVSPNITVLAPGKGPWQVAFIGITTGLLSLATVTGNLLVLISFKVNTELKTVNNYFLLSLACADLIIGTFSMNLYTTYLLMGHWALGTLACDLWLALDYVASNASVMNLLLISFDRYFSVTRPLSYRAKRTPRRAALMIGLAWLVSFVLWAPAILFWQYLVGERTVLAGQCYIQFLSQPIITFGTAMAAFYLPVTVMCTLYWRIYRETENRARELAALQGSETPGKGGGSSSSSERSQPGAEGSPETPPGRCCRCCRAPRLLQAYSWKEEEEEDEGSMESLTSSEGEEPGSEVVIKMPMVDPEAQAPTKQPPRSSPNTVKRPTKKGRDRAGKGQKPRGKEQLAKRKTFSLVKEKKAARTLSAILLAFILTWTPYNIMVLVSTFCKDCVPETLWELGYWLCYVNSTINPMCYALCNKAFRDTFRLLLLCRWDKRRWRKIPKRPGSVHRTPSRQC
The data set is described as follows: Positive allosteric modulator activity at human muscarinic M1 receptor expressed in CHO cells assessed as effect on acetylcholine-induced intracellular calcium mobilization by FLIPR assay. It is filed as functional, cell-based. An outline of the steps:
(§1)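 CHO cells expressing human M1 were run with an EC20 concentration of acetylcholine. Calcium mobilization was read on a FLIPR384. Potency is reported as the inflection point. Percent max is the compound plus EC20 ACh response relative to the maximal acetylcholine effect.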

Data set [5] in a line: Plasma protein binding in human serum by equilibrium dialysis method. Background: In equilibrium dialysis free small molecules cross a membrane that holds back macromolecules.
Data set [6] deals with T3, Muscarinic acetylcholine receptor M1 (Homo sapiens). The data set is described as follows: Positive allosteric modulator activity at human muscarinic M1 receptor expressed in CHO cells assessed as effect on acetylcholine-induced intracellular calcium mobilization by FLIPR assay relative to acetylcholine. It is filed as functional, cell-based. In a few lines: as §1
Data set [7] can be described thus: Plasma protein binding in rat serum by equilibrium dialysis method.

Muscarinic acetylcholine receptor M3 (Homo sapiens), sequence (P20309 whole entry, looked up): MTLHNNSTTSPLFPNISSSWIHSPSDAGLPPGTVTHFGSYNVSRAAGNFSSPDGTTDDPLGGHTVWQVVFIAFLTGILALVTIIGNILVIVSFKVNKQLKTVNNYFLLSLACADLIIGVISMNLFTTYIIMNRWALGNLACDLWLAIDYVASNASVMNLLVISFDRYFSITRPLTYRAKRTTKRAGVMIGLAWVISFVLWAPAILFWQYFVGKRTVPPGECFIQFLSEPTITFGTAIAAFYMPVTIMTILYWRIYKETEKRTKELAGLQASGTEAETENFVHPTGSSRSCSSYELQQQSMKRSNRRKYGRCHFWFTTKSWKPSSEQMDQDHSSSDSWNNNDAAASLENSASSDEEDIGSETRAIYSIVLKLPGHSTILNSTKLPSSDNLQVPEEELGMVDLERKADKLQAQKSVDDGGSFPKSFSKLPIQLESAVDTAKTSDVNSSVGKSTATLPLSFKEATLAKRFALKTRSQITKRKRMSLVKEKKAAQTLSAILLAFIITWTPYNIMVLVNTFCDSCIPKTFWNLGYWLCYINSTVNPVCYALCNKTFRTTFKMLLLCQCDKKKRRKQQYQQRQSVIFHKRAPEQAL

With `COc1ccc(-c2ccc(Cn3cc(C(=O)O)c(=O)c4sccc43)nc2)cn1`, the result in data set [1], in data set [2] and in data set [3] was inactive. In addition, the IP in data set [4] came to 2 µM.
A word on the fraction unbound: it is the share of the substance not bound to proteins or other matrix. A lower fraction unbound goes with extensive binding. `Cc1ccn(-c2ccc(Cn3cc(C(=O)O)c(=O)c4cccnc43)cc2)n1`: the result in data set [1], in data set [2] and in data set [3] was inactive. This compound had a fraction unbound in data set [5] of 0.012. The IP in data set [4] worked out at 0.56 µM.
In general, Emax refers to the maximal effect, on the per cent scale that the assay sets. With `O=C(O)c1cn(Cc2ccc(-c3ccccc3)cc2)c2ncncc2c1=O`, the outcome in data set [1], in data set [2] and in data set [3] was inactive. Also, the IP in data set [4] came out at 87.2 µM. Besides, in data set [6], the Emax is 48%.
Turning to `O=C(O)c1cn(Cc2ccc(-n3ccnc3)cc2)c2ccsc2c1=O`, the result in data set [1], in data set [2] and in data set [3] was inactive. The fraction unbound is 0.199 in data set [5] and 0.259 in data set [7]. Besides, the IP in data set [4] worked out at 0.24 µM.
For the compound `Cc1ccn(-c2ccc(Cn3cc(C(=O)O)c(=O)c4sccc43)cc2)n1`, the result in data set [1], in data set [2] and in data set [3] was inactive. In addition, the IP in data set [4] turned out to be 0.51 µM.
For `Cn1cc(-c2ccc(Cn3cc(C(=O)O)c(=O)c4sccc43)cc2)cn1`, the outcome in data set [1], in data set [2] and in data set [3] was inactive. The results for the unbound share (fraction unbound) in data set [5] and in data set [7] were 0.066 and 0.009, respectively. In data set [4], the IP turned out to be 0.15 µM.
For the compound `O=C(O)c1cn(Cc2ccc(-c3ccnc(Cl)c3)cn2)c2ccsc2c1=O`, the result in data set [1], in data set [2] and in data set [3] was inactive. In data set [4], the IP is 0.81 µM.
In the case of `O=C(O)c1cn(Cc2ccc(-c3ccccc3)cc2)c2cnccc2c1=O`, the outcome in data set [1], in data set [2] and in data set [3] was inactive. Moreover, the IP in data set [4] came to 0.43 µM. For the same compound, in data set [6], the Emax came out at 62%.
In the case of `Cc1ccnn1-c1ccc(Cn2cc(C(=O)O)c(=O)c3cccnc32)cc1`, the outcome in data set [1], in data set [2] and in data set [3] was inactive. Also, the IP in data set [4] amounted to 17.9 µM.
On to `O=C(O)c1cn(Cc2ccc(-c3ccccc3)cc2)c2ccncc2c1=O`, for which the outcome in data set [1], in data set [2] and in data set [3] was inactive. Further, the IP in data set [4] was over 100 µM. Also, in data set [6], the Emax worked out at 4%.
Regarding `O=C(O)c1cn(Cc2ccc(-c3ccccc3)cc2)c2ccccc2c1=O`, the outcome in data set [1], in data set [2] and in data set [3] was inactive. In data set [4], the IP came to 0.21 µM. The maximum response (Emax) in data set [6] is 92%.
On to `Cc1cn(-c2ccc(Cn3cc(C(=O)O)c(=O)c4ccncc43)cc2)cn1`, for which the outcome in data set [1], in data set [2] and in data set [3] was inactive. Besides, the IP in data set [4] stood at 1.03 µM.
Consider `O=C(O)c1cn(Cc2ccc(-c3ccccc3)cc2)c2csnc2c1=O`, for which the result in data set [1], in data set [2] and in data set [3] was inactive. The IP in data set [4] came to 3.35 µM. Besides, the Emax in data set [6] was 76%.
As to `Cc1cn(-c2ccc(Cn3cc(C(=O)O)c(=O)c4cccnc43)cc2)cn1`, the result in data set [1], in data set [2] and in data set [3] was inactive. Further, the free fraction (fraction unbound) in data set [5] was 0.233; in data set [7], 0.052. The IP in data set [4] turned out to be 0.34 µM.
Consider `O=C(O)c1cn(Cc2ccc(-n3cccn3)cc2)c2ncccc2c1=O`, for which the result in data set [1], in data set [2] and in data set [3] was inactive. In addition, the figures for the fraction unbound in data set [5] and in data set [7] were 0.061 and 0.048, respectively. In data set [4], the IP worked out at 0.81 µM.
`O=C(O)c1cn(Cc2ccc(-c3cccnc3)cc2)c2ccsc2c1=O`: the result in data set [1], in data set [2] and in data set [3] was inactive. Also, the IP in data set [4] amounted to 0.57 µM.
Turning to `O=C(O)c1cn(Cc2ccc(-n3cccn3)cc2)c2cnccc2c1=O`, the outcome in data set [1], in data set [2] and in data set [3] was inactive. Moreover, in data set [4], the IP stood at 1.14 µM.
For `Nc1cccc(-c2ccc(Cn3cc(C(=O)O)c(=O)c4sccc43)nc2)c1`, the outcome in data set [1], in data set [2] and in data set [3] was inactive. For the same compound, the fraction unbound in data set [5] is 0.117; in data set [7], 0.099. Further, in data set [4], the IP came out at 0.038 µM.
For `CN(C)c1ccc(-c2ccc(Cn3cc(C(=O)O)c(=O)c4sccc43)nc2)cn1`, the outcome in data set [1], in data set [2] and in data set [3] was inactive. Besides, the IP in data set [4] turned out to be 0.5 µM.
For `Cc1ccnn1-c1ccc(Cn2cc(C(=O)O)c(=O)c3ccncc32)cc1`, the outcome in data set [1], in data set [2] and in data set [3] was inactive. Moreover, the IP in data set [4] was 13 µM.
Regarding `O=C(O)c1cn(Cc2ccc(-c3cccnc3)cn2)c2ccsc2c1=O`, the result in data set [1], in data set [2] and in data set [3] was inactive. Further, the IP in data set [4] stood at 1.05 µM.
Regarding `O=C(O)c1cn(Cc2ccc(-c3ccccc3)cc2)c2cccnc2c1=O`, the result in data set [1], in data set [2] and in data set [3] was inactive. Moreover, the IP in data set [4] came out at 1.38 µM. For the same compound, the maximal response (Emax) in data set [6] amounted to 92%.
Take `O=C(O)c1cn(Cc2ccc(-c3ccsc3)cn2)c2ccsc2c1=O`: the result in data set [1], in data set [2] and in data set [3] was inactive. Moreover, the IP in data set [4] was 1.66 µM.
Turning to `O=C(O)c1cn(Cc2ccc(-c3ccccc3)cc2)c2nnccc2c1=O`, the result in data set [1], in data set [2] and in data set [3] was inactive. Moreover, the IP in data set [4] is 5.95 µM. In data set [6], the maximal effect (Emax) amounted to 34%.
`O=C(O)c1cn(Cc2ccc(-c3ccccc3)cc2)c2nsnc2c1=O`: the result in data set [1], in data set [2] and in data set [3] was inactive. Besides, in data set [4], the IP worked out at 3.5 µM. Moreover, in data set [6], the Emax amounted to 69%.
Regarding `O=C(O)c1cn(Cc2ccc(-c3ccncc3)cc2)c2ccsc2c1=O`, the result in data set [1], in data set [2] and in data set [3] was inactive. The IP in data set [4] amounted to 0.6 µM.
